Measurements as given in ChEMBL document CHEMBL1150607, “Ancistrocongolines A-D, new naphthylisoquinoline alkaloids from ancistrocladus congolensis” (J Nat Prod, 2002).
Converted amounts (≈) assume the structure as drawn.

Assays:
Plasmodium falciparum = experiment: Antimalarial activity against Plasmodium falciparum K1 in human erythrocytes after 48 hrs by [3H]hypoxanthine uptake; type: functional, organism-based
Summary of the method: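 Infected human red cells with chloroquine/pyrimethamine-resistant K1 strain exposed to serial dilutions 48 h, 37 °C, reduced O2/elevated CO2; [³H]-hypoxanthine then added, 24 h further incubation, harvested on glass fibre filters, scintillation counted. IC50 from sigmoidal inhibition curve; duplicate, repeated at least once.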

Trypanosoma cruzi = experiment: Antitrypanosomal activity against Trypanosoma cruzi Tulahuen strain C2C4 containing galactosidase gene in rat L6 cells after 4 days; type: functional, organism-based; settings: L6, 96 h
Summary of the method: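 L-6 cells seeded 2000/well in RPMI 1640, 10% FBS, 2 mM L-glutamine; after 24 h, 5000 Lac Z trypomastigotes added with serial drug dilutions, 4 days at 37 °C, 5% CO2. CPRG/Nonidet substrate added, colour read at 540 nm after 2–4 h; IC50 from sigmoidal inhibition curve.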

[1] = test system: Trypanosoma brucei rhodesiense; experiment: Antitrypanosomal activity against Trypanosoma brucei rhodesiense after 72 hrs by alamar blue assay; type: functional, organism-based
Summary of the method: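 STIB 900 trypanosomes in Minimum Essential Medium with 2-mercaptoethanol and 15% heat-inactivated horse serum, serial drug dilutions, 72 h at 37 °C, 5% CO2; Alamar Blue added, 2–4 h more, fluorescence read ex 530/em 590 nm. Signal expressed as percent of control; IC50 determined.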

[2] = Cytotoxicity against rat L6 cells after 72 hrs by alamar blue assay; type: cell-based
Summary of the method: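 L-6 cells in RPMI 1640 with 10% FBS exposed to serial drug dilutions, protocol closely following the T. b. rhodesiense assay; viability read with Alamar Blue, expressed as IC50.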

Leishmania donovani = experiment: Antileishmanial activity against Leishmania donovani; type: functional, organism-based

Structure (SMILES)	IC50 (Plasmodium falciparum)	IC50 (Trypanosoma cruzi)	IC50 [1]	IC50 at 72 h [2]	IC50 (Leishmania donovani)
COc1cc(C)cc2c(-c3c(O)cc(O)c4c3C[C@@H](C)N(C)[C@@H]4C)ccc(O)c12 [ANCISTROCONGOLINE A]	0.214 µg/mL (≈ 0.544 µM)	39.9 µg/mL (≈ 101 µM)	2.97 µg/mL (≈ 7.55 µM)	90 µg/mL (≈ 229 µM)	
COc1cc(O)c2c(c1-c1ccc(OC)c3c(OC)cc(C)cc13)C[C@@H](C)N(C)[C@@H]2C [ANCISTROCONGOLINE B]	0.158 µg/mL (≈ 0.375 µM)	17.4 µg/mL (≈ 41.3 µM)	2.54 µg/mL (≈ 6.03 µM)	33.4 µg/mL (≈ 79.2 µM)	18.8 µg/mL (≈ 44.6 µM)
COc1cc(O)c(-c2ccc(OC)c3c(OC)cc(C)cc23)c2c1[C@@H](C)N(C)[C@H](C)C2 [ANCISTROCONGOLINE C]	3 µg/mL (≈ 7.12 µM)	≥ 90 µg/mL	15.9 µg/mL (≈ 37.7 µM)	≥ 90 µg/mL	19.3 µg/mL (≈ 45.8 µM)
COc1c(-c2c(C)cc(OC)c3c(OC)cccc23)c(O)cc2c1[C@@H](C)N[C@H](C)C2 [ANCISTROCONGOLINE D]	1.98 µg/mL (≈ 4.87 µM)	30.1 µg/mL (≈ 73.9 µM)	5.86 µg/mL (≈ 14.4 µM)	27.7 µg/mL (≈ 68 µM)	> 30 µg/mL
C[C@@H]1CC[C@H]2[C@@H](C)C(=O)O[C@@H]3O[C@@]4(C)CC[C@@H]1[C@]32OO4 [ARTEMISININ]	0.001 µg/mL (≈ 0.00354 µM)				
O=C(Cn1ccnc1[N+](=O)[O-])NCc1ccccc1 [BENZNIDAZOLE]		0.382 µg/mL (≈ 1.47 µM)			
COc1cc(C)cc2c(-c3c(O)cc(O)c4c3C[C@@H](C)N[C@@H]4C)ccc(O)c12 [KORUPENSAMINE A]	0.164 µg/mL (≈ 0.432 µM)	14.5 µg/mL (≈ 38.2 µM)	1.87 µg/mL (≈ 4.93 µM)	38 µg/mL (≈ 100 µM)	25.1 µg/mL (≈ 66.1 µM)
